# In the library only some 0.73% were active in any assay of this set; here they are far more common.
# Keap1-Nrf2 PPI – Keap1-Nrf2 (human) interaction inhibition; AID 504523; inhibition, % at 9.4 µM; Keap1 Kelch-Nrf2 peptide fluorescence polarization, 1536-well; 340,000 compounds, 0.15% hits; Q14145; in the data active = inhibition above about 12%;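 note: human Keap1 Kelch domain with fluorescein labeled Nrf2 9mer peptide probe; 0% = neutral control wells and 100% = peptide positive control; higher means more block of Keap1 binding to Nrf2 peptide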
# Target sequence (Q14145 whole entry, looked up, the tested form may be a part): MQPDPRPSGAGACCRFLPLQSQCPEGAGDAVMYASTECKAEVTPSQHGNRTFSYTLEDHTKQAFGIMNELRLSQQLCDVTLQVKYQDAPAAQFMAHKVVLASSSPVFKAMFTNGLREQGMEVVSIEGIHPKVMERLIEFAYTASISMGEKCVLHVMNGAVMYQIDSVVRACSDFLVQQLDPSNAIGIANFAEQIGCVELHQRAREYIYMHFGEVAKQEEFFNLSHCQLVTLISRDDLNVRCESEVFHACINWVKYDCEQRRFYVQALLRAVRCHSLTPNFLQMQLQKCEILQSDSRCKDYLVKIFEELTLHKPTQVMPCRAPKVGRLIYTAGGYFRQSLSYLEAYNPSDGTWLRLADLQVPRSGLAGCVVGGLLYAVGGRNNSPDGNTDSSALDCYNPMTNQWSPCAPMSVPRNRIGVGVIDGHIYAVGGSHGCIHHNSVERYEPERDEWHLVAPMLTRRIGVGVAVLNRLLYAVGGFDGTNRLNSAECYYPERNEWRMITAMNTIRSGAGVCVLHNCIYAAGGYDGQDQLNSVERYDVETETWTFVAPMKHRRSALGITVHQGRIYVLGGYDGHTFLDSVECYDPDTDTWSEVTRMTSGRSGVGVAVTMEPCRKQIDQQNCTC
# Tn6 DDE FP – disrupts Tn6 cyclic peptide binding to fibrin D-Dimer-E complex; P02675; Fibrin DD(E) TRITC-Tn6 fluorescence polarization displacement; inhibition, % at 8.3 µM; 370,000 compounds, 0.21% hits; AID 720509;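 active = inhibition above a per-campaign cutoff: mean of compounds within control limits plus 3 SD, cut at about 15% in these data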;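 note: 0% = median of all compound wells on the plate and 100% = blocking peptide control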
# RTF Ca sens act – increases calcium sensitivity of human cardiac regulated thin filaments | activation, % at 7.2 µM | 340,000 compounds, 0.24% hits | IANBD-labeled TnC RTF fluorescence at EC20 calcium; 0% EC20 calcium, 100% full calcium;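 active = activation above the mean over all tested compounds plus 3 SD, cut at about 30% in these data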;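 note: rise in fluorescence read as greater calcium sensitivity of cardiac thin filaments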
# Cardiac RTF inh – cardiac RTF calcium desensitization | P19429+P45379 | IANBD-labeled cardiac RTF, Ca2+ fluorescence | inhibition, % at 7.15 µM | 340,000 compounds, 0.12% hits | AID 493244;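 active = inhibition above the mean inhibition of all tested compounds plus 3 SD, cut at about 17% in these data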;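 note: assay run at fixed EC70 calcium of 1.6 mM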
# DDE Tn7 FP inh – disrupts Tn7 cyclic peptide binding to fibrin D-Dimer-E complex; P02675; FP displacement of FITC-Tn7 peptide from fibrin DD(E); 0% = median of compound wells per plate; inhibition, % at 8.3 µM; 370,000 compounds, 0.13% hits; AID 720508;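 active = inhibition above the mean of compounds falling within the control limits plus 3 SD of them, cut at about 14% in these data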;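 note: 0% = plate median of compound wells and 100% = 10 µM Aha-Tn7 peptide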
#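 Test system: human clot-derived fibrin DD(E) complex / Quantity: 2 µM final DD(E) protein / Incubation: 10 min plus 3 h, room temperature / Measured by: fluorescence polarization / Benchmarks: high control of 10 µM Aha-Tn7 peptide / Replicates: singlicate testing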
# LANA DNA inh – blocks KSHV LANA C-terminal domain binding to DNA; MBP-C-LANA/FAM-LBS DNA binding, fluorescence polarization; inhibition, % at 9 µM; 340,000 compounds, 0.078% hits; AID 504423;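 active = highest replicate inhibition at or above 60% at 9 µM, even if other replicates fall short; inactive = all replicates below 60% inhibition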;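 note: 0% = neutral control wells and 100% = 4 µM acridine orange control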
# * marks the source's active call; other numbers are inactive results; i = inactive; x = no result given; + = active, no number.
SMILES,Keap1-Nrf2 PPI,Tn6 DDE FP,RTF Ca sens act,Cardiac RTF inh,DDE Tn7 FP inh,LANA DNA inh
C=CCN1[C@H](CC(C)C)COc2cc(N3CCCC3)ccc2S1(=O)=O,x,-2.8,x,x,4.8,x
O=C(COC(=O)CCCN1C(=O)c2ccccc2C1=O)Nc1ncc(Cl)cc1Cl,-6.7,-2.5,-3.3,4.7,15.2*,0.2
CCCC1CCC2(CCCN2CCOC(=O)Nc2ccccc2OC)CC1 (centres undefined),x,0.2,x,x,-7.0,x
N#C/C(=C\c1ccc(-c2ccc(C(=O)O)cc2)o1)c1nc2ccccc2[nH]1,-8.2,-1.6,54.4*,-86.0,-5.5,-6.2
Oc1c(Br)cc(/C=N/n2c(-c3ccccc3)n[nH]c2=S)c(O)c1Br,23.6*,x,-2.5,-3.8,x,24.1
CC1=[N+](C)c2c(ccc3cccnc23)C1(C)C,-14.9,153.5*,0.5,-11.2,-9.4,-3.6
CCCN1C(=O)/C(=C\C=C2/Sc3ccccc3N2CCO)SC1=S,-1.7,3.7,-1.5,-7.1,2.0,-1.4
COc1ccccc1-[n+]1c(C)cc(/C=C2\Sc3ccccc3N2C)cc1C,-10.0,-2.9,48.4*,-62.3,-11.6,-15.7
CNc1c2cccc(C)c2nc2c(C(=O)NCCN(C)C)cccc12,0.4,2.4,19.3,-16.8,-7.4,60.8*
O=C(Nc1ccc(F)c(C(F)(F)F)c1)Nc1nnc(-c2ccncc2)s1,x,-2.4,x,x,-1.5,x
CCN(CC)c1ccc(/C=C(/C#N)c2nc3ccccc3[nH]2)c(OC(C)C)c1,-10.2,0.7,147.6*,-290.9,-2.8,0.5
C[n+]1ccc(/C=C/c2c[nH]c3ccc(F)cc23)cc1,-104.9,5.6,101.5*,-115.9,-41.2,-18.6
Cn1cc(/C=C/c2cc[n+](C)cc2)c2cc(Cl)ccc21,-142.4,-6.1,206.4*,-177.7,-35.8,-12.3
CCOC(=O)CC[C@@H]1CC[C@]2(CCCN(Cc3ccc(Cl)cc3)C2)O1,x,2.1,x,x,-4.0,x
Cc1cc(Cl)ccc1NNC(=O)c1cccs1,-4.3,-2.5,5.2,1.2,-2.1,0.3
COc1ccc(-n2nc3c(N4CCC(C(=O)NCc5ccco5)CC4)nnc(C)c3c2C)cc1,-4.9,x,29.7*,-1.9,x,0.0
S=c1c2c(nc3nc[nH]n13)CCC2,-2.2,7.5,1.7,-11.6,2.2,62.8*
CCN(CC)c1ccc(-c2sc(Nc3ccccc3)n[n+]2-c2ccc(F)cc2)cc1,-16.0,-2.3,30.6*,-24.7,-15.0,4.7
COC(=O)C1CCN(C(=O)c2cc(OC)c(OC)c(OC)c2)CC1,-1.2,-1.5,4.9,-15.8,3.4,0.0
CC(=O)OCCn1c2nc(=O)[nH]c(=O)c-2nc2cc(C)c(C)cc21,156.5*,1.7,+,i,5.4,163.4*
Cc1cccc(OCc2nn[nH]n2)c1C,-1.5,-5.0,164.5*,5.6,4.1,2.3
Cc1nn(-c2ccccc2)cc1/C=N/NC(N)=S,x,-11.9,x,x,-1.2,x
CCc1ccc(Nc2n[n+](-c3ccccc3)c(-c3ccc(OCc4ccccc4)cc3)s2)cc1,-6.3,-1.4,2.0,-4.3,4.2,4.0
COc1cc(OC)cc(C(=O)NCc2ccc3c(c2)cc(C)n3C)c1,0.9,2.1,5.2,-21.8,0.4,0.2
COc1ccc(CC(=O)O)cc1O,2.4,0.0,-4.9,5.4,6.6,2.1
CCC(C)[C@H](NC(=O)OC(C)(C)C)C(=O)N[C@@H](Cc1ccccc1)C(=O)OC (some centres undefined),x,-2.6,x,x,2.5,x
O=C1c2ccccc2NC(c2cn[nH]c2-c2ccc(Cl)cc2)N1O (centres undefined),12.2*,-8.8,4.5,-8.9,-1.4,8.5
CN1CCS/C1=C\C=C1/SC(=S)N(CC(=O)O)C1=O,-424.1,-8.8,267.9*,-314.6,-109.5,-95.1
Cc1ccc(S(=O)(=O)N2CC[C@@]3(Cc4ccccc4)Cc4ccccc4C[C@@H]23)cc1,x,2.8,x,x,-10.7,x
